# From PubChem BioAssay
# In the library only some 2.6% were active in any assay of this set; here they are far more common.
# rCAG RNA binder – molecules binding r(CAG) RNA repeats. r(CAG) RNA repeat, TO-PRO-1 dye displacement fluorescence. inhibition, % at 3 µM. 370,000 tested, 1.3% active;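 active = inhibition above the plate cutoff, the mean of all test compounds on that plate plus 3 SD, cut at about 35% in these data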;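 note: 0% = DMSO alone and 100% = 100 µM mitoxantrone as full dye displacement; higher means more dye released from RNA so lower well fluorescence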
# LMPTP block – LMPTP (human) inhibition | inhibition, % at 20 µM | recombinant LMPTP-A, OMFP fluorogenic substrate, fluorescence intensity | P24666 | 360,000 tested, 0.22% active | AID 651560;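 active = compounds that cut the enzyme signal by at least half of the control window in the single-dose screen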;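 note: plate controls were DMSO wells with enzyme plus substrate for no effect and substrate without enzyme for full effect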
#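 test system = LMPTP-A | amount = 0.625 nM LMPTP-A final | reagent = fluorogenic phosphatase substrate OMFP at 400 µM final | incubation = 50 min at room temperature | benchmarks = no-enzyme low control, uninhibited high control | medium = Bis-Tris pH 6.0, DTT, detergent | signal = fluorescence intensity of OMFP turnover product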
# NadD block – NadD (S. aureus) enzyme inhibition. purified NadD enzyme, colorimetric absorbance read-out. inhibition, % at 20 µM. 360,000 tested, 0.78% active. AID 602399; in the data active = inhibition above about 26%
# STEP inh – inhibitors of human striatal-enriched phosphatase STEP. AID 588621. inhibition, % at 20 µM. recombinant STEP, OMFP fluorogenic substrate, fluorescence. 360,000 tested, 0.25% active;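 active = inhibition at 20 µM, scaled per plate between control wells, above about 37%, limit read from the data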;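 note: 0% = DMSO with enzyme and substrate and 100% = substrate only without enzyme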
# Target sequence (P54829 whole entry, looked up): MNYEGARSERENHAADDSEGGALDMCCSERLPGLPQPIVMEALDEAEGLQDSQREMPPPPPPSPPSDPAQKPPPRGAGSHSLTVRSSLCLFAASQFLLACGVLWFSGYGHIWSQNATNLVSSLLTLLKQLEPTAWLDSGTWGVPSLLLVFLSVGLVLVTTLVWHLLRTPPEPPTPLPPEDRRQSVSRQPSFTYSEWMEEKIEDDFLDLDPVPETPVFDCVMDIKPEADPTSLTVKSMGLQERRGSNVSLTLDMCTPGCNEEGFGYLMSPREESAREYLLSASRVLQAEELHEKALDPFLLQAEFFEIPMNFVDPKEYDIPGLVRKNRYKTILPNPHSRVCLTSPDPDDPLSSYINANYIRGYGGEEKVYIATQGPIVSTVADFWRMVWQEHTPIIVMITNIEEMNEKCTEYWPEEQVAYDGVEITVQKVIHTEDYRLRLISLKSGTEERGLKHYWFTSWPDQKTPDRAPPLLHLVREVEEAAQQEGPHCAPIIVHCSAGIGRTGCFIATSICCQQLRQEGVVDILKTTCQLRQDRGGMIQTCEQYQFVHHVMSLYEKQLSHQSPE
#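 System: STEP phosphatase, cell-free reaction; Buffer or medium: Bis-Tris pH 6.0 buffer with DTT, detergent; Incubation: 20 min at room temperature, dark; Measured by: fluorescence, 480/540 nm.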
# Scp-1 inhibitor – inhibitors of human Scp-1 phosphatase; Q9GZU7; Recombinant Scp1, phosphopeptide, malachite green phosphate absorbance; inhibition, % at 20 µM; 340,000 tested, 0.88% active;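 active = inhibition above about 50% at 20 µM, limit read from the data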;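 note: plate controls were DMSO wells with enzyme for no effect and wells lacking enzyme for full effect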
#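 assay system = SCP-1 phosphatase catalytic domain, residues 76-261 | buffer or medium = 50 mM Tris acetate pH 5.5, 0.005% Tween-20, 10 mM MgCl2 | incubation = enzyme reaction 45 min at room temperature, colour 5 min, stabilisation 30 min | signal = Phosphate-binding colour reagent, absorbance read at 630 nm | measure = % inhibition at 20 µM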
# Scp1 confirm – Scp-1 (human) inhibition, single-dose confirmed; shares compounds with Scp-1 inhibitor; recombinant SCP-1 catalytic domain, phosphate release, malachite green absorbance; inhibition, % at 20 µM; 2,500 tested, 61% active; AID 540281;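 note: plate controls were DMSO with enzyme for no effect and buffer wells lacking enzyme for full effect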
# Scp-1 MG ctr – interferes with malachite green readout, flagging false Scp-1 hits | shares compounds with Scp-1 inhibitor | Colorimetric interference counterscreen, malachite green absorbance 630 nm | apparent inhibition (interference), % at 20 µM | 2,500 tested, under 10 active;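 note: compounds added after enzyme reaction finished so only phosphate colour detection is probed; plate controls were DMSO wells with completed Scp-1 reaction for no effect and substrate wells lacking enzyme for full effect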
# Scp1 DSF – Scp-1 (human) binding by thermal shift. shares compounds with Scp-1 inhibitor. Recombinant SCP1, Sypro Orange thermal shift Tm. thermal shift relative to vanadate control, % at 40 µM. 1,500 tested, 25% active. AID 540329;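 active = substances whose mean melting-temperature shift, as a percentage of the reference inhibitor's shift, reaches about 5.3%, limit read from the data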;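 note: 0% = Tm of DMSO wells and 100% = Tm with sodium orthovanadate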
# * hit, by the source's call; · = not tested or not shown.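 Rule for the calls, unless noted: active = inhibition of at least 30% at 20 µM; inactive = the rest.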
SMILES,rCAG RNA binder,LMPTP block,NadD block,STEP inh,Scp-1 inhibitor,Scp1 confirm,Scp-1 MG ctr,Scp1 DSF
O=c1cc(CSc2nnc(-c3cccs3)n2Cc2ccccc2)nc2sc3ccccc3n12,6,25,18,5,75*,68*,-6,-24
O=C(Nc1cccc([N+](=O)[O-])c1)Nc1cccc([N+](=O)[O-])c1,13,10,4,3,69*,66*,-21,17*
CC(=O)N1CCc2nc3ccccc3cc21,4,0,0,-2,·,·,·,·
CCOC(=O)NN1C(=O)c2ccccc2NC1(C)C,1,0,2,-1,72*,-4,-7,·
COc1ccc(C(=O)C2(C(=O)NCc3ccccc3)CC(c3ccccc3C(F)(F)F)=NO2)cc1 (stereo not drawn),5,·,·,·,·,·,·,·
Cc1cccc(C(=O)Nc2ccc(C(=O)N/N=C/c3ccco3)cc2)c1,16,20,4,21,77*,56*,-13,-8
COc1ccc(-n2c(C)cc(/C=C/c3nc(O)c([N+](=O)[O-])c(=O)[nH]3)c2C)cc1,17,16,20,3,66*,59*,-18,5
Cn1c(NC(=O)CCC2CCCCC2)cc(=O)n(C)c1=O,-1,1,1,0,-9,-13,-13,·
O=c1oc(-c2ccccc2)nc2sc3c(c12)CCC3,21,38,-4,6,59*,34*,-18,-20
Cc1cc(C)nc(SCC(=O)NNS(=O)(=O)c2ccc(C#N)cc2)n1,7,-1,2,1,54*,62*,3,-4
CCOc1cc2[nH]c(=S)n(Cc3ccc(C(=O)NCCCN(CC)CC)cc3)c(=O)c2cc1OCC,7,0,-5,-1,59*,-13,-11,·
CCC(=O)N(C)C[C@@H]1[C@H](c2ccc(C3=CCCCC3)cc2)[C@H](CO)N1C(=O)CC,1,·,·,·,·,·,·,·
Cc1ccc(S(=O)(=O)N2[C@@H](c3ccccc3F)C(C(=O)O)=CC[C@H]2c2cccc(C)c2)cc1,26,-1,2,-2,-5,·,·,·
CC(=O)NCCNc1nc(NC(C)C)nc2cc(-c3ccccc3)sc12,-2,7,0,4,·,·,·,·
COc1ccc(NC(=O)/C(C#N)=C/c2ccc(Br)o2)cc1,9,23,-2,6,77*,56*,-14,5.5*
Cc1cccc(CNC(=O)NC2CCCCN(Cc3cccc(Cl)c3)C2=O)c1 (stereo not drawn),1,·,·,·,·,·,·,·
N#Cc1nc(-c2ccccc2)oc1NCCCn1ccnc1,-3,-4,0,-2,-11,·,·,·
Cc1sc2ncnc(SCC(=O)NC(=O)NCc3ccco3)c2c1C,5,13,9,8,57*,49*,-12,-7
Cn1cccc1C(=O)N1CCN(S(=O)(=O)c2cccc3ccccc23)CC1,5,·,·,·,·,·,·,·
COc1ccc(C(=O)[C@H]2[C@H]3C(=O)N(c4ccc(OC(C)=O)cc4)C(=O)[C@H]3C3C=CC=NN32)cc1 (stereo partly drawn),19,1,13,-1,-14,·,·,·
COC(=O)[C@]12C[C@H](CC(=O)NCCCCc3ccccc3)C(=O)N(Cc3ccco3)C1=C[C@H](COCc1ccccc1)O[C@@H]2C,6,·,·,·,·,·,·,·
Cc1cc(=O)oc2cc(NC(=O)c3cc(F)ccc3F)ccc12,1,17,-5,19,86*,62*,-12,-29
COc1ccc(/C=C(\C#N)C(=O)Nc2ccc3[nH]c(=O)[nH]c3c2)cc1,7,32,3,4,111*,66*,-14,-5
O=S1(=O)CCOCC(CO)N1Cc1cccc(Br)c1 (stereo not drawn),2,·,·,·,·,·,·,·
COc1cc2c(C#CCO)c(-c3ccc(C#N)cc3)oc(=O)c2cc1OC,14,4,-4,25,67*,33*,6,5
O=C(N/N=C/c1ccco1)C1CC1c1ccccc1 (stereo not drawn),9,6,2,4,60*,48*,-14,-14
